Sampled rows, rich in hits. Any-hit rate of the full collection: about 2.1%.
PP5 primary: PP5 (human) phosphatase inhibition; inhibition, % at 6.7 µM; hit rate 0.18% among 320,000; P53041; purified PP5c, OMFP substrate fluorescence;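 active means inhibition above the campaign's mean inhibition across all tested compounds plus 3 SD, cut at about 9.5% in these data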;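 further: 0% = DMSO only and 100% = 100 µM cantharidin control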
Apaf-1 inh: inhibitors of human Apaf-1 apoptosome | O14727 | reconstituted apoptosome caspase-3 activity, DEVD-Rh110 fluorescence | inhibition, % at 20 µM | hit rate 0.71% among 330,000; active means inhibition of at least 40% at 20 µM;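 further: plate controls were DMSO wells for no effect and DEVD-CHO caspase inhibitor wells for full effect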
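System: reconstituted apoptosome with Apaf-1, cytochrome c, caspase-9, procaspase-3, dATP; Signal: Rh110 fluorescence intensity; Schedule: 30 min compound preincubation, 50 min activation, room temperature; Reagent: cytochrome c trigger plus (Z-DEVD)2-Rh110 caspase-3 substrate.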
TDP2 absorb: blocks human TDP2 phosphodiesterase activity. O95551. recombinant TDP2, T5PNP hydrolysis, p-nitrophenol absorbance 415 nm. inhibition, % at 12.8 µM. hit rate 0.34% among 370,000. AID 720702;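 active means inhibition above the mean of all tested compounds plus 3 SD, set per campaign, cut at about 25% in these data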;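 further: 0% = DMSO with enzyme and 100% = buffer with substrate but no TDP2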
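Evaluation: % inhibition relative to enzyme-containing and enzyme-free wells. Material: recombinant human TDP2. Benchmarks: enzyme-free and DMSO wells. Timing: enzyme reaction with compound for 2 h at 37 °C. Compound dosing: 12.8 µM only. Measured by: p-Nitrophenol epi absorbance. Reagent: T5PNP substrate at 5 mM, a TopII-DNA adduct mimic. Replication: single well per compound.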
PP1 inh: blocks human PP1-alpha phosphatase, a PP5 counter-screen; AID 2235; purified PP1alpha, OMFP fluorescence; hit rate 0.9% among 320,000; inhibition, % at 6.7 µM;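 active means inhibition above the mean inhibition of all tested compounds plus 3 SD, computed separately for each screening campaign, cut at about 15% in these data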
GSTO1 counter: counter-screen for RBBP9 inhibitors: inhibitors of human GSTO1; inhibition, % at 5.96 µM; recombinant GSTO1, activity-based probe fluorescence polarization; AID 1974; P78417; hit rate 1.1% among 300,000;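 active means inhibition above the campaign mean inhibition plus 3 SD, cut at about 35% in these data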;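 further: 0% = GSTO1-1 with DMSO and 100% = wells lacking GSTO1-1 enzyme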
Apaf-1 inh conf: Apaf-1 inhibition, single-dose confirmed | shares compounds with Apaf-1 inh | reconstituted apoptosome, caspase-3 DEVD-Rh110 fluorescence | inhibition, % at 20 µM | hit rate 25% among 1,800 | AID 504614;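 active means mean inhibition of at least 40% at 20 µM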;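 further: plate controls were DMSO wells for no effect and DEVD-CHO caspase inhibitor control wells for full effect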
Rh110 interf inh: Rh110 signal interference in Apaf-1 inhibitor counter-screen | 1,800 tested, under 10 active | activation (fluorescence interference), % at 20 µM | shares compounds with Apaf-1 inh | Rh110 fluorescence interference, quenched caspase reaction;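 active means signal rise of 40% or more at 20 µM, treated as a fluorescence artifact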
* hit, by the source's call; . = no result shown.

SMILES	PP5 primary	Apaf-1 inh	TDP2 absorb	PP1 inh	GSTO1 counter	Apaf-1 inh conf	Rh110 interf inh
CC(=O)N(/N=C1\Sc2ccccc2C1=O)c1ccc(C)cc1C	0	43*	8	2	23	25	4
Fc1ccc(N2CCN(c3nc(CN4CCOCC4)nc4scc(-c5ccccc5)c34)CC2)cc1	3	41*	3	7	0	17	4
CN1CCN(S(=O)(=O)c2cccc(C(=O)Nc3cc(C(F)(F)F)ccc3N3CCCCC3)c2)CC1	4	40*	-5	-6	6	23	8
CCn1c2ccccc2c2nnc(SCC(=O)c3c(N)n(C)c(=O)n(C)c3=O)nc21	-1	54*	11	-1	-1	12	8
CN1CCN(CCCN2c3ccccc3Sc3ccc(C(F)(F)F)cc32)CC1	3	54*	-1	6	2	11	8
COc1ccc(N2CCN(C(=O)COc3ccc4c(C)cc(=O)oc4c3C)CC2)cc1	1	3	-2	0	3	.	.
c1ccc2c(c1)CC/C2=N/Nc1nc2ccccc2[nH]1	2	57*	6	6	6	12	4
c1ccc(CCn2nnc(-c3ccc(N4CCOCC4)cc3)n2)cc1	.	.	-3	.	.	.	.
Cc1ccc(S(=O)(=O)N2CCN(C(=O)CCOc3cc(C)ccc3C)CC2)cc1	5	40*	8	7	.	24	6
C#CCOCCOCCOCCNc1nc(N2CCN(C(=O)[C@H]([C@@H](C)CC)n3cc(CCCN=C(N)N)nn3)CC2)nc(N2CCN(C(=O)[C@H](CCCCN)n3cc(CCCC)nn3)CC2)n1	1	22	2	7	6	.	.
Nc1nc2c(ncn2[C@@H]2O[C@H](C(=O)NCC(F)(F)F)[C@@H](O)[C@H]2O)c(=O)[nH]1	.	.	-7	.	.	.	.
c1ccc(C2(CN3CCNC[C@H]3Cc3cccc4ccccc34)CC2)cc1	0	53*	-2	6	0	2	5
Cc1cc(C)n2nc(C(=O)N/N=C/c3ccc(Cl)cc3)nc2n1	-1	-11	7	-7	-1	.	.
O=C(c1cccc(F)c1F)N(Cc1ccccn1)CC1CCCO1 (centres undefined)	.	.	-6	.	.	.	.
O=C1C(=O)c2c(C(=O)c3ccccc3)coc2-c2ccccc21	5	55*	9	-1	32	36	14
CCCCCCC(=O)Nc1nc(C)c(-c2csc(Nc3cc(OC)ccc3OC)n2)s1	6	49*	-5	0	6	-10	4
C[C@H]1[C@H](c2ccccc2)Oc2cccc(NCCc3ccccc3)c2S(=O)(=O)N1Cc1cccc(F)c1	.	.	1	.	.	.	.
O=C(c1ccc(F)cc1)N1CCN(Cc2ccccc2)CC1	2	8	9	3	-2	.	.
C=CCC[C@@H](Cc1ccc(F)cc1)C(=O)OC[C@@H]1CCCN1C(=O)[C@@H](CC=C)CC(=O)N(CCO)Cc1ccccc1	.	48*	-10	.	.	24	17
Cc1ccc2nc(CN(C)C(=O)[C@@H](Cc3ccccc3)NC(=O)[C@H]3O[C@@H](n4cnc(C(N)=O)n4)[C@H](O)[C@@H]3O)[nH]c2c1	.	.	-12	.	.	.	.
CCOC(=O)c1[nH]c(=O)c2ccccc2c1O	2	75*	16	-2	26	26	4
CCn1cc(C(=O)O)c(=O)c2cc(F)c(N3CCN(C(=S)NC(=O)c4ccccc4F)CC3)cc21	-2	-22	-5	4	-7	.	.
O=C(Nc1c(-c2ccc(C(F)(F)F)cc2)nc2ncccn12)c1ccccc1	.	.	0	.	.	.	.
C#Cc1cccc(OCC(C)CN2CCC(C(O)(c3ccccc3)c3ccccc3)CC2)c1 (centres undefined)	.	.	-4	.	.	.	.
c1ccc2c(C[C@@H]3CNCCN3CCCCC3CCCCC3)cccc2c1	.	71*	-9	.	.	34	19
CCOP(=O)(OCC)C(Nc1ccccn1)c1ccc(F)cc1 (centres undefined)	-2	-8	-6	0	-1	.	.
Cc1cc([N+](=O)[O-])c(C)cc1-c1ccc(/C=N/NC(=O)c2cccnc2)o1	2	55*	6	4	19	38	5
COC(=O)CC1CCc2cc(C)cc(C(=O)CC(C)C)c2O1 (centres undefined)	.	.	-4	.	.	.	.
